# CXCR6 inh – CXCR6 receptor inhibitors, primary screen, cell-based, beta-arrestin, luminescence, CHO-K1 PathHunter, 1536-well; C-X-C chemokine receptor type 6 (Homo sapiens), O00574; inhibition, % at 20 µM; 360,000 tested, 0.36% active; AID 602244, 2012; in the data active = inhibition above about 34%, passing the limit was not always enough;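 also: antagonist mode with CXCL16 agonist at 10 nM final; 0% = 10 nM CXCL16 with DMSO and 100% = unstimulated wells without agonist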
# Target sequence (O00574 whole entry, looked up): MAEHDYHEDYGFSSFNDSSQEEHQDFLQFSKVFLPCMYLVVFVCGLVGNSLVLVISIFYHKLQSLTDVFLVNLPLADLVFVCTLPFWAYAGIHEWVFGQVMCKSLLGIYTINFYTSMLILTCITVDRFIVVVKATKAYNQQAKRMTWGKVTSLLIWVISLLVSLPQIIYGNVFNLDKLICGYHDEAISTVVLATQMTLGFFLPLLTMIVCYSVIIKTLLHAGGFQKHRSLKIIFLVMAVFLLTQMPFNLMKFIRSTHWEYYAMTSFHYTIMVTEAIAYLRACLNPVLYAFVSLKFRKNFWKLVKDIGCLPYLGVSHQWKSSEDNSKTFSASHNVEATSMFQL
# APJ agonist – agonists of human apelin receptor APJ, primary screen, CHO-K1 cells, PathHunter beta-arrestin, luminescence. activation, % at 20 µM. AID 2520, 2010. P35414. 0% DMSO wells, 100% apelin. 330,000 tested, 0.11% active;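 active = activation more than six SD over the plate average, tested at 20 µM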;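 also: 0% = DMSO alone and 100% = apelin-13 at 10 nM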
# Target sequence (P35414 whole entry, looked up): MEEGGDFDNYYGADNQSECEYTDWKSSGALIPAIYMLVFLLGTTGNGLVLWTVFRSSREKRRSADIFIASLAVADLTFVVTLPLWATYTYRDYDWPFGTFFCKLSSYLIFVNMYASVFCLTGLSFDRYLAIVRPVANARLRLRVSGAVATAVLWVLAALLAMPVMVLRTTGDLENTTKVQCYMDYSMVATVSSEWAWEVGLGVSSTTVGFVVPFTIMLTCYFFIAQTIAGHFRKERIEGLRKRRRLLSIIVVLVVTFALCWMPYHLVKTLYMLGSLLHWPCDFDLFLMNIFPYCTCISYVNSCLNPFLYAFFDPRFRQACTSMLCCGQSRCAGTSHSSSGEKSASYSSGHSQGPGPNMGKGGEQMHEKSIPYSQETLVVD
#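 Incubation: overnight seeding, 90 min compound at 25 °C, 1 h detection; test system: PathHunter CHO-K1 APJ (AGTRL-1) beta-arrestin reporter cells; amount: 1000 cells/well; doses: one dose, 20 µM compound, 1% DMSO; measured by: beta-gal luminescence; measure: agonist-driven arrestin binding to APJ; benchmarks: negative DMSO alone, positive Apelin-13 at 10 nM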
# CCR6 antag – CCR6 receptor antagonists, primary screen, cell-based, CHO-K1, luminescence, beta-arrestin, uHTS. inhibition, % at 20 µM. CHO-K1 CCR6 PathHunter beta-arrestin, CCL20-stimulated. 340,000 tested, 0.49% active;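 active = compounds whose inhibition of the agonist-driven luminescence signal at 20 µM reaches about 50%, limit read from the data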;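 also: cells stimulated with CCL20 at 14 nM final; plate controls were DMSO with CCL20 for no effect and DMSO without agonist for full effect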
# APJ antagonist – antagonists of human apelin receptor APJ, primary screen, CHO-K1 cells, beta-arrestin complementation, luminescence | P35414 | inhibition, % at 20 µM | 330,000 tested, 0.32% active | AID 2521, 2010;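 active = inhibition above about 40% at 20 µM, limit read from the data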;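 also: cells challenged with 10 nM apelin-13 agonist together with compound; plate controls were apelin-13 plus DMSO wells for no effect and DMSO wells lacking apelin-13 for full effect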
# EBI2 antag – EBI2 receptor antagonists, beta-arrestin recruitment, primary screen, cell-based, luminescence, 7a,25-OHC stimulation, uHTS. 360,000 tested, 0.81% active. inhibition, % at 5 µM. 7a,25-OHC stimulated. AID 651636, 2012; in the data active = inhibition above about 38%;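 also: enzyme fragment complementation signal reports receptor beta-arrestin coupling in cells; 0% = agonist plus DMSO wells and 100% = wells without agonist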
# EBI2 antag conf – EBI2 antagonist hit retest, beta-arrestin, confirmation, cell-based, single concentration, luminescence, 7a,25-OHC stimulation; shares compounds with EBI2 antag; 7a,25-OHC antagonism; inhibition, % at 5 µM; 2,400 tested, 29% active;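 active = inhibition of at least 50%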
# EBI2 ag – EBI2 agonist activity of antagonist hits, confirmation, counter-screen for EBI2 antagonist project, cell-based, single concentration, agonist mode, luminescence | 2,400 tested, under 10 active | EBI2-expressing cells, 60 min; 0% vehicle, 100% 7α,25-dihydroxycholesterol control | AID 652000, 2013 | activation, % at 5 µM | shares compounds with EBI2 antag;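 active = activation of at least 50%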
# bGal cs – E. coli beta-galactosidase enzyme inhibition, confirmation, counter-screen for EBI2 antagonist project, biochemical, luminescence, single concentration | shares compounds with EBI2 antag | purified beta-galactosidase, luminescent Galacton Star, 15 min | inhibition, % at 5 µM | 2,400 tested, 1% active | AID 652176, 2013;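 active = replicate-average signal at least 3 plate SD below neutral wells, shown as high inhibition, flagging enzyme-inhibiting false positives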;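 also: 0% = DMSO wells with enzyme and 100% = wells lacking enzyme; higher means stronger loss of beta-gal luminescence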
# * = called active by the depositor; x = no result shown. An excerpt weighted towards active compounds, which were near 1.5% of everything screened.
SMILES,CXCR6 inh,APJ agonist,CCR6 antag,APJ antagonist,EBI2 antag,EBI2 antag conf,EBI2 ag,bGal cs
COc1ccccc1Nc1ccc(C(=O)NC2CCCCC2)cn1,-1.6,-6.0,14.7,-3.7,9.6,x,x,x
CCN(CC)C(=O)c1sc2[nH]c(=S)n(-c3ccccc3)c(=O)c2c1C,-0.7,-0.1,9.2,13.7,-2.3,x,x,x
COc1ccc(NC(=O)C[C@H]2C(=O)N(Cc3ccccc3)C[C@@H]2C)cc1,-4.2,x,x,x,-3.1,x,x,x
Cc1csc(N/N=C/c2ccc([N+](=O)[O-])cc2)n1,-8.4,6.3,-4.9,0.5,-7.7,x,x,x
CCc1nc2c(OCc3ccc(C(F)(F)F)cc3)cccn2c1N(C)C(=O)c1ccco1,3.1,x,x,x,18.6,x,x,x
O=[N+]([O-])c1ccc(NN=Cc2cccc(O)c2)nc1,3.9,x,34.4,x,10.5,x,x,x
COc1ccc(CCN2CC(C(=O)N(C)Cc3ccc(C)o3)CCC2=O)cc1 (stereo unspecified),0.7,-2.6,10.4,9.0,45.3*,32.3,1.4,0.0
CC(C)C[C@@H](CN1CCC[C@@H]1CN1C(=S)NC[C@@H]1Cc1ccc(O)cc1)N1C[C@H](Cc2ccc(O)cc2)N(CC2CCCCCC2)C1=S,-5.8,x,x,x,84.7*,46.6,-0.3,-14.6
S=C(NCc1cccnc1)Nc1ccc(Oc2ccc(Cl)cc2)cc1,0.7,7.4,11.2,-4.0,45.5*,21.8,-1.8,-10.0
O=C(c1ccc(-c2ccccc2)cc1)N1CCCC1,-8.8,-3.6,3.0,-1.0,1.8,x,x,x
O=C(CSc1nnc(-c2ccc(O)cc2)n1Cc1ccco1)N1CCc2ccccc2C1,0.3,-0.8,10.0,-4.1,75.7*,15.2,0.2,1.1
CCOc1cc(N2CCOCC2)c(OCC)cc1NC(=O)CN1C(=O)NC2(CCCCC2)C1=O,-3.5,-2.1,2.8,-8.0,8.3,x,x,x
CCCCN(C(=O)c1ccc(N(C)S(=O)(=O)c2ccc(C)cc2)cc1)c1c(N)n(CC(C)C)c(=O)[nH]c1=O,-0.8,x,-11.5,x,-2.1,x,x,x
CCN1CCN(C(=O)/C=C/c2ccc(OC)c(OC)c2)CC1,0.1,0.6,4.5,-20.5,-0.8,x,x,x
Cc1ccccc1-c1cnc2c(c1)C(=O)N([C@@H](C)CO)C[C@@H](C)[C@H](CN(C)Cc1ccccc1F)O2,0.8,x,x,x,-8.7,x,x,x
Cc1cccc(-n2ncc3c2CCCC3NC(=O)C2CCOCC2)c1C (stereo unspecified),-2.4,-4.7,4.6,9.2,-4.0,x,x,x
C=CCn1c(=O)c2ccc(C(=O)NCc3ccccc3)cc2n(Cc2cccc(Cl)c2)c1=O,11.5,-3.9,26.4,-3.2,54.9*,44.6,1.9,2.5
Cc1ccc(/C=C/C(=O)N2CCN(c3cccc(C(F)(F)F)c3)CC2)cc1,1.4,0.6,9.2,-8.5,83.1*,76.1*,1.4,-2.7
O=C(/C=C/c1ccc(Cl)cc1)NCCc1ccccc1,-8.7,-4.8,3.2,10.2,54.3*,24.7,-1.2,-8.9
COc1ccc(Cl)cc1Cn1c(C)c(C(=O)NCc2cccc([N+](=O)[O-])c2)sc1=O,6.5,x,x,x,7.6,x,x,x
O=C(CSc1ccc(Br)cc1)N1CCOCC1,0.7,1.4,-0.3,3.9,11.9,x,x,x
S=C(NCC1CCCO1)N1CCN(c2nc(-c3ccc(Cl)cc3)cs2)CC1 (stereo unspecified),-3.0,1.0,-15.0,-14.8,85.8*,66.0*,2.1,4.5
Cc1cc(Cl)ccc1Oc1ncnc2oc(-c3ccccc3)cc12,-3.0,-6.1,3.7,-3.9,53.1*,38.4,0.4,1.8
CC(C)C[C@H]1CN(CCCC[C@H]2CNC(=O)C(=O)N2CC2CCCCC2)C(=O)C(=O)N1CC1CCCCC1,-7.7,x,x,x,2.7,x,x,x
CCOc1cc(/C=N/NC(=O)c2ccc(CN3CCOCC3)cc2)ccc1OCc1ccccc1,1.0,4.4,-4.4,-2.9,55.4*,60.4*,-1.3,-19.6
SMILES,CXCR6 inh,APJ agonist,CCR6 antag,APJ antagonist,EBI2 antag,EBI2 antag conf,EBI2 ag,bGal cs
COc1ccc(/C=C(/CC(=O)NCc2ccc(Cl)cc2)c2nc3ccccc3s2)cc1,1.7,1.5,21.3,12.2,38.9*,1.0,-1.8,-12.2
CCN(CC(=O)NCc1ccc(Cl)cc1)C(=O)c1ccc2cc(OC)ccc2c1,3.5,2.0,17.5,4.9,68.3*,52.5*,0.1,-5.2
COc1ccc(CCN2C(=O)C(Oc3ccccc3C)C2c2ccc3c(c2)OCO3)cc1OC (stereo unspecified),2.8,-2.5,4.6,6.6,18.0,x,x,x
COc1ccccc1N=Cc1nc(-c2ccccc2)oc1OC(C)=O,3.9,-3.2,5.3,0.1,-1.0,x,x,x
CCOC(=O)Nc1ccc(C(=O)/C=C/c2ccccc2)cc1,-3.4,-3.9,20.8,5.4,63.0*,32.0,0.5,8.6
Cc1[nH]c(-c2ccc(F)cc2)cc1C(=O)N1CCN(c2ccccc2F)CC1,10.9,-0.4,-27.6,4.7,90.9*,85.2*,-0.3,8.5
CCCCCCNc1nc(Cl)nc(NC(C)(C)CO)n1,7.3,0.3,1.2,8.4,0.2,x,x,x
COc1ccc(-c2nc3ccccn3c2NCc2ccc3c(c2)OCO3)cc1,1.7,4.8,8.1,-7.9,-11.8,x,x,x
CCCS(=O)(=O)N1CCN(C(=O)c2ccc(-c3ccccc3)cc2)CC1,0.0,5.4,-4.8,-4.8,73.4*,43.2,0.6,3.2
COc1ccc2c(C)c(C(=O)N3CCN(Cc4ccccc4)CC3)oc2c1,-3.4,-1.1,18.6,-3.4,44.9*,15.0,0.3,7.3
COc1ccc2cc(-c3ccccc3F)ncc2c1,-3.7,-1.0,-0.3,1.9,4.6,x,x,x
Cc1nn(-c2nc3ccccc3s2)c(N)c1-c1ccc(Cl)cc1,10.8,-0.6,0.9,13.5,53.9*,52.8*,0.3,10.3
c1ccc(COc2ccccc2CNC23CC4CC(CC(C4)C2)C3)cc1,-6.7,-3.3,0.5,-16.2,4.0,x,x,x
NCCNc1ccc([N+](=O)[O-])c(Sc2nc3ccccc3[nH]2)c1,-2.5,0.0,31.0,-10.2,10.4,x,x,x
